# Reference: ChEMBL document CHEMBL1153046, “Synthesis and antitumor activity of substituted triazolo[4,3-a]pyrimidin-6-sulfonamide with an incorporated thiazolidinone moiety” (2009)
# Columns and labels:
# Format in all cases: functional
# SF-295 = assay: Growth inhibition of human SF295 cells after 48 hrs by sulforhodamine B assay; settings: SF-295, 48 h
# In short: (§1)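 NCI 60-cell-line panel. Cells are grown in RPMI1640 with 5% fetal calf serum and 2 mM L-glutamine, seeded at a density set by growth characteristics, and preincubated 24 h. Compound is tested at a minimum of five concentrations at 10-fold dilution, with 48 h continuous exposure. Viability is read by sulforhodamine B protein assay. GI50, TGI and LC50 come from dose-response curves.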
# HT-29 = assay: Growth inhibition of human HT-29 cells after 48 hrs by sulforhodamine B assay; settings: HT-29, 48 h; in short: as §1
# MDA-MB-231 = assay: Growth inhibition of human MDA-MB-231 cells after 48 hrs by sulforhodamine B assay; settings: MDA-MB-231, 48 h; in short: as §1
# NCI-H23 = assay: Growth inhibition of human NCI-H23 cells after 48 hrs by sulforhodamine B assay; settings: NCI-H23, 48 h; in short: as §1
# SW-620 = assay: Growth inhibition of human SW620 cells after 48 hrs by sulforhodamine B assay; settings: SW-620, 48 h
# In short: (§2)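 NCI 60-cell-line panel (nine cancer types), with cells grown in RPMI1640 plus 5% fetal calf serum and 2 mM L-glutamine. Cells are seeded at a density that depends on the line and preincubated 24 h. Compounds are then applied at a minimum of five 10-fold dilutions over a 5-log range with 48 h continuous exposure. Viability is read by SRB protein assay, and GI50 is derived from dose-response curves in units of 10^-5 M.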
# OVCAR-3 = assay: Growth inhibition of human OVCAR-3 cells after 48 hrs by sulforhodamine B assay; settings: OVCAR-3, 48 h; in short: as §1
# NCI-H522 = assay: Growth inhibition of human NCI-H522 cells after 48 hrs by sulforhodamine B assay; settings: NCI-H522, 48 h; in short: as §1
# LOX IMVI = assay: Growth inhibition of human LOXIMVI cells after 48 hrs by sulforhodamine B assay; in short: as §1
# 786-0 = assay: Growth inhibition of human 786-0 cells after 48 hrs by sulforhodamine B assay; settings: 786-0, 48 h; in short: as §1
# NCI-H460 [1] = assay: Growth inhibition of human NCI-H460 cells after 48 hrs by sulforhodamine B assay; settings: NCI-H460, 48 h; in short: as §1
# UO-31 = assay: Growth inhibition of human UO31 cells after 48 hrs by sulforhodamine B assay; settings: UO-31, 48 h; in short: as §2
# KM12 = assay: Growth inhibition of human KM12 cells after 48 hrs by sulforhodamine B assay; settings: KM12, 48 h; in short: as §1
# CCRF-CEM = assay: Growth inhibition of human CCRF-CEM cells after 48 hrs by sulforhodamine B assay; in short: as §1
# UACC-257 = assay: Growth inhibition of human UACC257 cells after 48 hrs by sulforhodamine B assay; settings: UACC-257, 48 h; in short: as §2
# NCI-H226 = assay: Growth inhibition of human NCI-H226 cells after 48 hrs by sulforhodamine B assay; settings: NCI-H226, 48 h; in short: as §1
# [2] = Growth inhibition of human […] cells after 48 hrs by sulforhodamine B assay; in short: as §1
# MOLT-4 = assay: Growth inhibition of human MOLT4 cells after 48 hrs by sulforhodamine B assay; settings: MOLT-4, 48 h; in short: as §1
# OVCAR-8 = assay: Growth inhibition of human OVCAR8 cells after 48 hrs by sulforhodamine B assay; settings: OVCAR-8, 48 h; in short: as §1
# [3] = Growth inhibition of human Hs 578T cells after 48 hrs by sulforhodamine B assay; in short: as §1
# SK-MEL-5 = assay: Growth inhibition of human SK-MEL-5 cells after 48 hrs by sulforhodamine B assay; settings: SK-MEL-5, 48 h; in short: as §1
# HCC 2998 = assay: Growth inhibition of human HCC2998 cells after 48 hrs by sulforhodamine B assay; settings: HCC 2998, 48 h; in short: as §1
# HCT-15 = assay: Growth inhibition of human HCT15 cells after 48 hrs by sulforhodamine B assay; settings: HCT-15, 48 h; in short: as §1
# U-251 = assay: Growth inhibition of human U251 cells after 48 hrs by sulforhodamine B assay; settings: U-251, 48 h; in short: as §2
# NCI-H460 [4] = assay: Antiproliferative activity against human NCI-H460 cells assessed as cell growth at 100 uM after 48 hrs by alamar blue assay; settings: NCI-H460, 48 h, read-out: Activity
# In short: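 NCI three-cell-line primary screen. Cells are seeded and preincubated in microtiter plates. Compound is added at a single 10^-4 M concentration and cultures are incubated 48 h. The end-point is read with alamar blue. Results are given as percent growth relative to untreated control cells.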
# CAKI-1 = assay: Growth inhibition of human Caki1 cells after 48 hrs by sulforhodamine B assay; settings: CAKI-1, 48 h; in short: as §1
# UACC-62 = assay: Growth inhibition of human UACC62 cells after 48 hrs by sulforhodamine B assay; settings: UACC-62, 48 h; in short: as §2
# MCF7 = assay: Growth inhibition of human MCF7 cells after 48 hrs by sulforhodamine B assay; settings: MCF7, 48 h; in short: as §1
# K562 = assay: Growth inhibition of human K562 cells after 48 hrs by sulforhodamine B assay; settings: K562, 48 h; in short: as §1
# SK-MEL-28 = assay: Growth inhibition of human SK-MEL-28 cells after 48 hrs by sulforhodamine B assay; settings: SK-MEL-28, 48 h; in short: as §1
# HOP-62 = assay: Growth inhibition of human HOP62 cells after 48 hrs by sulforhodamine B assay; settings: HOP-62, 48 h; in short: as §1
# SR = assay: Growth inhibition of human SR cells after 48 hrs by sulforhodamine B assay; in short: as §2
# [5] = read-out: LC50 (the source's name)
smiles,measurement,setting,value
COc1ccc(/C=N/c2nc3[nH]nc(C)n3c(=O)c2S(=O)(=O)NN2C(=O)C(CN3CCOCC3)SC2c2ccc(OC)cc2)cc1 (stereo unspecified),GI50,SF-295,33.2 µM
same,LC50 (concentration killing 50% of cells),SF-295,> 100 µM
same,TGI,SF-295,> 100 µM
same,GI50,HT-29,26.7 µM
same,GI50,MDA-MB-231,25.3 µM
same,LC50 (50% lethal concentration),MDA-MB-231,> 100 µM
same,TGI,MDA-MB-231,> 100 µM
same,GI50,NCI-H23,87.8 µM
same,TGI,NCI-H23,> 100 µM
same,GI50,SW-620,47.1 µM
same,GI50,OVCAR-3,22.5 µM
same,LC50 (concentration killing 50% of cells),OVCAR-3,> 100 µM
same,TGI,OVCAR-3,60.5 µM
same,GI50,NCI-H522,32.5 µM
same,TGI,NCI-H522,> 100 µM
same,GI50,LOX IMVI,21.6 µM
same,TGI,LOX IMVI,62.4 µM
same,GI50,786-0,67.1 µM
same,TGI,786-0,> 100 µM
same,CC50,786-0; [5],> 100 µM
same,GI50,NCI-H460 [1],87.7 µM
same,TGI,NCI-H460 [1],> 100 µM
same,GI50,UO-31,39.6 µM
same,LC50,UO-31,> 100 µM
same,TGI,UO-31,> 100 µM
same,GI50,KM12,36.1 µM
same,GI50,CCRF-CEM,25.8 µM
same,TGI,CCRF-CEM,78.9 µM
same,GI50,UACC-257,32.2 µM
same,LC50,UACC-257,> 100 µM
same,TGI,UACC-257,> 100 µM
same,GI50,NCI-H226,53.6 µM
same,LC50 (concentration killing 50% of cells),NCI-H226,> 100 µM
same,TGI,NCI-H226,> 100 µM
same,GI50,[2],16.4 µM
same,TGI,[2],44.3 µM
same,CC50,[2]; [5],> 100 µM
same,GI50,MOLT-4,13.6 µM
same,TGI,MOLT-4,34.4 µM
same,CC50,MOLT-4; [5],86.8 µM
same,GI50,OVCAR-8,31.4 µM
same,TGI,OVCAR-8,> 100 µM
same,GI50,[3],41.1 µM
same,LC50 (concentration killing 50% of cells),[3],> 100 µM
same,TGI,[3],> 100 µM
same,GI50,SK-MEL-5,19 µM
same,TGI,SK-MEL-5,> 100 µM
same,CC50,SK-MEL-5; [5],> 100 µM
same,GI50,HCC 2998,22 µM
same,LC50,HCC 2998,> 100 µM
same,TGI,HCC 2998,> 100 µM
same,GI50,HCT-15,26.7 µM
same,TGI,HCT-15,> 100 µM
same,GI50,U-251,40.4 µM
same,LC50,U-251,> 100 µM
same,TGI,U-251,> 100 µM
same,growth at 100 µM,NCI-H460 [4],16%
same,GI50,CAKI-1,43.3 µM
same,LC50 (50% lethal concentration),CAKI-1,> 100 µM
same,TGI,CAKI-1,> 100 µM
same,GI50,UACC-62,25.4 µM
same,TGI,UACC-62,> 100 µM
same,CC50,UACC-62; [5],> 100 µM
same,GI50,MCF7,77.3 µM
same,TGI,MCF7,> 100 µM
same,GI50,K562,13 µM
same,LC50,K562,80.5 µM
same,TGI,K562,32.3 µM
same,GI50,SK-MEL-28,> 100 µM
same,TGI,SK-MEL-28,> 100 µM
same,GI50,HOP-62,86.6 µM
same,LC50,HOP-62,> 100 µM
same,TGI,HOP-62,> 100 µM
same,GI50,SR,11.7 µM
same,LC50 (concentration killing 50% of cells),SR,71.5 µM
same,TGI,SR,28.9 µM
